This is a sample that favours compounds with a hit; in the whole collection about 3% have one here.
Cneo AK release: Cryptococcus neoformans lysis via adenylate kinase release | C. neoformans lysis, adenylate kinase release luminescence, 4 h; normalised: neutral wells 0, clomiphene wells 100 | lysis activity, % at 15 µM | 360,000 compounds, 0.2% hits | AID 651654;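 active means mean lysis activity across replicates of at least 80%, whatever share of replicates individually reach that level; inactive means mean lysis activity below 80%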
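Schedule: static 4 h at 37 °C with compound, 1 h detection; system: C. neoformans cells; benchmarks: Clomiphene as positive control; buffer or medium: fresh YPD medium; measure: luminescence rise reflecting yeast cell lysis; measured by: luminescent adenylate kinase detection reagent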
rRNA inh HTS: inhibitors of bacterial rRNA selective over humanized ribosomes; E. coli WT GFP vs humanized-ribosome RFP mutants, fluorescence, 24 h; active compounds read low; DMSO median 0, no signal -100; GFP signal change (wild-type ribosome), % (no concentration beside the values); 350,000 compounds, 1.6% hits;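 active means significant combined selectivity score with lowered wild-type GFP, culture density cut under 30%, mutant RFP and density less affected; inactive means any of these conditions unmet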
S100A4 inh HTS: blocks human S100A4 binding to myosin IIA peptide; S100A4/TAMRA-MyoIIA peptide fluorescence polarization; 360,000 compounds, 0.14% hits; inhibition, % at 10.7 µM; P26447;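 active means mean inhibition of at least 70% across replicates, with every replicate also reaching that level; inconclusive means mean inhibition reaches 70% but some replicates fall short; inactive means mean inhibition below 70%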
Target sequence (P26447 whole entry, looked up): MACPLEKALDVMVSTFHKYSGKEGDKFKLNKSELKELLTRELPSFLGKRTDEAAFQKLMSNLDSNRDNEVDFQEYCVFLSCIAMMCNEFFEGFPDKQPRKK
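incubation = readout 5 min after mixing, signal stable up to 60 min | system = S100A4 monomer protein | buffer or medium = HEPES pH 7.2 with CaCl2, KCl, NaCl, DTT, Triton | benchmarks = neutral control DMSO, positive control TFP | also added = fluorescent myosin IIA peptide, 5 nM | compound dosing = one concentration per compound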
SIRT5 inh: inhibitors of human sirtuin-5 desuccinylase. Q9NXA8. Purified SirT5, succinyl-peptide AMC, trypsin-coupled fluorescence. inhibition, % at 15 µM. 330,000 compounds, 1.1% hits; in the data active means inhibition above about 15%; inconclusive means no clear call, values can overlap the other calls
Target sequence (Q9NXA8 whole entry, looked up): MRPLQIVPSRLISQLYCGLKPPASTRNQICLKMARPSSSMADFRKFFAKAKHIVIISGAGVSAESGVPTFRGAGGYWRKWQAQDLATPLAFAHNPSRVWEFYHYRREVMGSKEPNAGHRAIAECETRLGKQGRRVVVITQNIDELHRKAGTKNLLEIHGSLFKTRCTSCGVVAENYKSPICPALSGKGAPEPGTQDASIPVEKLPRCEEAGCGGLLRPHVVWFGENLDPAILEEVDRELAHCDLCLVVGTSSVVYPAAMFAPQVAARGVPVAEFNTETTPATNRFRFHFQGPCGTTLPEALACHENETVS
PGC1a acetyl inh: lowers PGC1a acetylation signal in U2OS cells; AlphaScreen anti-acetyl-lysine; with virally co-expressed GCN5 acetyltransferase; inhibition, % at 15.6 µM; 350,000 compounds, 0.17% hits; AID 651687;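 active means every replicate shows inhibition of at least 40%; inconclusive means mean inhibition at least 40% but some replicate below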
Statin myotox sup: suppressors of simvastatin-induced myotoxicity in C2C12 myotubes | ATP luminescence, 48 h; scaled: DMSO 0, geranylgeraniol control 100 | rescue of ATP level, % at 7.49 µM | 330,000 compounds, 0.78% hits | AID 602340;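 active means mean ATP rescue above about 67%, or every replicate alone reaching that limit, limit read from the data, passing the limit was not always enough; inconclusive means no clear call, values can overlap the other calls; inactive means mean under the limit and some replicate under it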;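 further: myotubes were challenged with 10 µM simvastatin during compound exposure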
Of the large screens only hits and unclear results are named; the others gave an inactive call.

N#C[C@H]1[C@H](c2ccc(C#CC3CCCC3)cc2)[C@H](CO)N1C(=O)Cc1ccccn1	PGC1a acetyl inh 59 (no result: Cneo AK release, Statin myotox sup)
COc1ccc(OC)c(-c2nnc3n2N=C(c2ccc(OC)c(OC)c2)CS3)c1	rRNA inh HTS -19 (no result: PGC1a acetyl inh)
O=C(COc1cc(=O)n2c(n1)SCCC2)c1ccccc1	Statin myotox sup 114 (no result: rRNA inh HTS, S100A4 inh HTS, SIRT5 inh)
CCOc1ccc(NC(=S)NC(C)C(c2ccccc2)N2CCN(C)CC2)cc1 (stereo not drawn)	none (no result: Cneo AK release, Statin myotox sup)
C[C@@H]1CN([C@H](C)CO)C(=O)c2cc(NC(=O)C3CCCCC3)ccc2O[C@@H](C)CCCCO[C@H]1CN(C)C(=O)c1ccccc1	none
CCOC(=O)NC(N(O)c1cccc(Cl)c1)C(Cl)(Cl)Cl (stereo not drawn)	rRNA inh HTS -28 (no result: Statin myotox sup)
CC(C)NC(=O)N(C)C[C@H]1Oc2ncc(-c3cccc(C#N)c3)cc2C(=O)N([C@@H](C)CO)C[C@@H]1C	none
Cc1cccc(Nc2nnc(-c3ccc(N4CCOCC4)c([N+](=O)[O-])c3)c3ccccc23)c1	rRNA inh HTS -32.4
CN1CCCN(c2cc(-c3ccc4ccccc4c3)nc3ccnn23)CC1	S100A4 inh HTS 139 (no result: PGC1a acetyl inh)
C=C1C(=O)[C@]23C[C@H]1CC[C@H]2[C@]1(C)[C@@H](OC(C)=O)CC[C@@](C)(C(=O)OC)[C@H]1C[C@@H]3OC(C)=O	PGC1a acetyl inh 94
CC(C)NC(=O)N(C)C[C@H]1Oc2ccc(NC(=O)Nc3ccc(F)cc3)cc2CC(=O)N([C@@H](C)CO)C[C@H]1C	none
CCCCOC(=O)c1ccccc1N1C(=O)C2C3CCC(C3)C2C1=O (stereo not drawn)	Statin myotox sup 83
O=C(NC(=S)Nc1nc(-c2cccc([N+](=O)[O-])c2)cs1)c1ccccc1Cl	rRNA inh HTS -19 (no result: Cneo AK release, Statin myotox sup)
CCCNC(=O)Nc1ccc2c(c1)C(=O)N(C)C[C@@H](OC)[C@@H](C)CN(CC1CCCC1)[C@@H](C)CO2	none (no result: Cneo AK release, S100A4 inh HTS, SIRT5 inh)
CCN(CC)C(=O)C1CCCN(Cc2ccc3ccccc3c2)C1 (stereo not drawn)	SIRT5 inh 46.5
CSc1c(-c2ccccn2)c(N)nn1C(=O)C1CC1	rRNA inh HTS -24 (no result: Cneo AK release)
COC(=O)[C@H](C)NC(=O)NC(C)CCc1ccccc1 (stereo partly drawn)	none
CC(C)N1C(=O)C2(OCCCO2)c2cc(Br)ccc21	Cneo AK release 84
O=C(N/N=C/c1ccc(O)cc1)c1cc(-c2ccc3c(c2)OCO3)n[nH]1	none (no result: PGC1a acetyl inh)
O=S(=O)(NCc1ccc2c(c1)OCO2)c1ccccc1F	SIRT5 inh 22.2 (no result: PGC1a acetyl inh)
COc1ccccc1CN(C)CC(=O)Nc1ccc(Cl)cc1F	none (no result: Cneo AK release, PGC1a acetyl inh, Statin myotox sup)
O=C(Nc1ccc(Cl)cc1)N[C@H]1CC[C@H](CCNC(=O)c2ccccc2F)O[C@@H]1CO	S100A4 inh HTS 81
NC(=O)C1CCN(C(=O)/C=C/c2cccc(Br)c2)CC1	none
CCCn1c(-c2ccccc2)cc(SC)c(C#N)c1=O	PGC1a acetyl inh 93 (no result: Cneo AK release)
CCCC#Cc1ccc2c(c1)O[C@@H](CN(C)C(=O)c1ccccn1)[C@@H](C)CN([C@H](C)CO)S2(=O)=O	none
CCCC#Cc1ccc(CC[C@H]2O[C@H]3CC[C@@H](CO)O[C@H]3C[C@H]2NS(=O)(=O)c2ccccc2)cc1	SIRT5 inh 20 (no result: Cneo AK release, rRNA inh HTS, Statin myotox sup)
C[C@H](O)C#Cc1ccc2c(c1)O[C@@H](CN(C)Cc1ccccc1)[C@H](C)CN([C@@H](C)CO)S2(=O)=O	none
C[C@@H]1CN([C@@H](C)CO)S(=O)(=O)c2ccc(C#C[C@@H](C)O)cc2O[C@H]1CN(C)CC1CCCC1	none
Cn1cnc(CCNC(=O)C[C@@H]2CC[C@H]3[C@@H](COC[C@H](O)CN3C(=O)Nc3ccc(F)cc3)O2)c1	none
CC(C)(CO)NC(=S)NCc1ccco1	SIRT5 inh 30.1 (no result: Statin myotox sup)
Cc1nc(-c2ccccc2)[nH]c(=O)c1Oc1ccc(Cl)cc1Cl	none (no result: rRNA inh HTS)
FC(F)(F)COc1nc(N/N=C/c2cccnc2)nc(N2CCCCC2c2ccccn2)n1 (stereo not drawn)	rRNA inh HTS -33
C[C@@H]1CN([C@@H](C)CO)C(=O)c2cc(-c3ccc(C#N)cc3)cnc2O[C@H]1CN(C)Cc1cncnc1	none
COc1ccc(CN2CCCC(C(=O)N(C)Cc3ccccc3)C2)cc1OC (stereo not drawn)	none (no result: rRNA inh HTS, S100A4 inh HTS, SIRT5 inh, Statin myotox sup)
O=C(Nc1ccc(C(F)(F)F)cc1)N[C@H]1CC[C@@H](CC(=O)N2CCCCC2)O[C@H]1CO	none (no result: SIRT5 inh)
C[C@@H]1CCCCO[C@H](CN(C)Cc2ccc(C(=O)O)cc2)[C@@H](C)CN([C@@H](C)CO)C(=O)c2cc(NS(=O)(=O)c3cccs3)ccc2O1	none (no result: Statin myotox sup)
S=C(NCc1ccco1)NC1CCCc2ccccc21 (stereo not drawn)	none (no result: Cneo AK release, Statin myotox sup)
COc1ccc2c3c([nH]c2c1)[C@H](CO)N(C(=O)CN1CCOCC1)CC31CCN(CC2CCCC2)CC1	none (no result: Cneo AK release, Statin myotox sup)
COc1ccc(CN(C)C[C@H]2Oc3ccc(NC(=O)C4CCCCC4)cc3CC(=O)N([C@H](C)CO)C[C@H]2C)cc1	none
COc1ccccc1NC(=O)N1CCCCN2[C@H](C1)[C@@H](c1ccc(C#CC3CCCC3)cc1)[C@@H]2CO	SIRT5 inh 15.8
C(=N\N1CCN(c2ccccn2)CC1)/c1cccc2ccccc12	rRNA inh HTS -21 (no result: Statin myotox sup)
CCCNC(=O)N1C[C@@H](O)COC[C@H]2O[C@H](CC(=O)N3CCCCC3)CC[C@@H]21	none
Cc1ccc(C)c(NC(=O)CSc2sc3c(O)cc(=O)[nH]c3c2C#N)c1	none
NC(=O)c1ccccc1N/C=C/C(=O)c1ccco1	none (no result: Cneo AK release, rRNA inh HTS, S100A4 inh HTS, SIRT5 inh)
COc1ccc(S(=O)(=O)N2CCC3(CC2)CN(C(=O)c2cccnc2)[C@@H](CO)c2c3c3ccc(OC)cc3n2C)cc1	SIRT5 inh 21 (no result: Cneo AK release, PGC1a acetyl inh, Statin myotox sup)
CCNC(=O)Nc1ccc2c(c1)C(=O)N(C)[C@@H]1CC[C@@H](CC(=O)NCc3cccc(F)c3)O[C@H]1CO2	none (no result: S100A4 inh HTS, SIRT5 inh)
CCCN1C[C@H](C)[C@H](OC)CN(C)C(=O)c2cc(NC(=O)NC3CCCCC3)ccc2OC[C@@H]1C	S100A4 inh HTS 116 (no result: PGC1a acetyl inh)
C[C@@H]1CN([C@@H](C)CO)C(=O)c2cccc(NC(=O)c3nc4ccccc4s3)c2O[C@H]1CN(C)CC1CC1	none
C[C@@H]1CN([C@@H](C)CO)C(=O)Cc2cc(NS(=O)(=O)c3ccc(Cl)cc3)ccc2O[C@H]1CN(C)Cc1ccc(Cl)c(Cl)c1	SIRT5 inh 25.7, Statin myotox sup inconclusive
